Columns and labels:
Format in all cases: functional
Mus musculus [1] = experiment: Antitumor activity was determined for average weight on day 1 against P-388 leukemia in mice at a dose of 600 mg/kg
In short: (§1)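 Male B6D2F1J mice, groups of 5, inoculated ip with 10⁶ P-388 cells on day 0. Drug given ip on days 1-4 (qd × 4) in sterile saline, or in 10% Tween 80 for the poorly water-soluble thioether. Average weight per mouse recorded on day 1, with reweighing on day 7 for percent weight change. Untreated control groups had 10-17 animals per experiment.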

Mus musculus [2] = experiment: Antitumor activity was determined for 7-day average percent weight change against P-388 leukemia in mice at a dose of 150 mg/kg
In short: (§2)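 Male B6D2F1J mice given 10⁶ P-388 cells ip on day 0, then treated ip once daily on days 1-4 (qd × 4), 5 mice per dose group. Compounds dosed in sterile saline, except one lipophilic thioether given in 10% Tween 80. Mice weighed on days 1 and 7; mean weight per mouse on day 1 and 7-day weight change reported in g and as percent.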

Mus musculus [3] = experiment: Antitumor activity was determined for average 7-day weight change against P-388 leukemia in mice at a dose of 680 mg/kg; in short: as §2
Mus musculus [4] = experiment: Antitumor activity was determined for average 7-day weight change against P-388 leukemia in mice at a dose of 150 mg/kg; in short: as §2
Mus musculus [5] = experiment: Antitumor activity was determined for survival range of mice against P-388 leukemia in mice at a dose of 85 mg/kg
In short: (§3)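 Male B6D2F1J mice, 5 per dose group, implanted ip with 10⁶ P-388 leukemia cells on day 0. Drug given ip daily on days 1-4 (qd × 4) in sterile saline, or in 10% Tween 80 for the butyl thioether. Survival range recorded in days. Untreated control groups had 10-17 animals per experiment. Mice weighed on days 1 and 7.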

Mus musculus [6] = experiment: Antitumor activity was determined for average 7-day weight change against P-388 leukemia in mice at a dose of 600 mg/kg; in short: as §2
Mus musculus [7] = experiment: Antitumor activity was determined for median survival of mice against P-388 leukemia in mice at a dose of 75 mg/kg
In short: (§4)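 Male B6D2F1J mice implanted ip with 10⁶ P-388 cells on day 0; test agents given ip on days 1–4 (qd × 4) in sterile saline, or in 10% Tween 80 for the lipophilic thioether. Groups of 5 treated mice, with 10–17 untreated controls per experiment. Mice weighed on days 1 and 7 to give the 7-day weight change in g and %. Survival recorded in days as median and range.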

Mus musculus [8] = experiment: Antitumor activity was determined for average 7-day weight change against P-388 leukemia in mice at a dose of 170 mg/kg; in short: as §2
Mus musculus [9] = experiment: Antitumor activity was determined for average weight on day 1 against P-388 leukemia in mice at a dose of 170 mg/kg; in short: as §1
Mus musculus [10] = experiment: Percent increase in life span against P-388 leukemia in mice was determined at a dose of 600 mg/kg; details: P388
In short: (§5)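 Male B6D2F1J mice, 5 per dose group, received 10⁶ P-388 cells ip on day 0. Dosing was ip qd × 4 on days 1-4 in sterile saline, or 10% Tween 80 for the butyl thioether. Median survival times of treated (T) and untreated control (C, 10-17 mice) groups were compared: %ILS = [(T/C) − 1]100. Weights taken on days 1 and 7.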

Mus musculus [11] = experiment: Percent increase in life span against P-388 leukemia in mice was determined at a dose of 150 mg/kg; details: P388; in short: as §5
Mus musculus [12] = experiment: Antitumor activity was determined for survival range of mice against P-388 leukemia in mice at a dose of 75 mg/kg; in short: as §3
Mus musculus [13] = experiment: Antitumor activity was determined for 7-day average percent weight change against P-388 leukemia in mice at a dose of 300 mg/kg; in short: as §2
Mus musculus [14] = experiment: Antitumor activity was determined for average weight on day 1 against P-388 leukemia in mice at a dose of 85 mg/kg; in short: as §1
Mus musculus [15] = experiment: Percent increase in life span against P-388 leukemia in mice was determined at a dose of 340 mg/kg; details: P388; in short: as §5
Mus musculus [16] = experiment: Percent increase in life span against P-388 leukemia in mice was determined at a dose of 85 mg/kg; details: P388; in short: as §5
Mus musculus [17] = experiment: Antitumor activity was determined for survival range of mice against P-388 leukemia in mice at a dose of 150 mg/kg; in short: as §4
Mus musculus [18] = experiment: Antitumor activity was determined for average 7-day weight change against P-388 leukemia in mice at a dose of 340 mg/kg; in short: as §2
Mus musculus [19] = experiment: Percent increase in life span against P-388 leukemia in mice was determined at a dose of 170 mg/kg; details: P388; in short: as §5
Mus musculus [20] = experiment: Antitumor activity was determined for average weight on day 1 against P-388 leukemia in mice at a dose 75 of mg/kg; in short: as §2
Mus musculus [21] = experiment: Antitumor activity was determined for median survival of mice against P-388 leukemia in mice at a dose of 170 mg/kg; in short: as §4
Mus musculus [22] = experiment: Antitumor activity was determined for average 7-day weight change against P-388 leukemia in mice at a dose of 85 mg/kg; in short: as §2
Mus musculus [23] = experiment: Antitumor activity was determined for survival range of mice against P-388 leukemia in mice at a dose of 170 mg/kg; in short: as §4
Mus musculus [24] = experiment: Antitumor activity was determined for average 7-day weight change against P-388 leukemia in mice at a dose of 75 mg/kg; in short: as §2
Mus musculus [25] = experiment: Antitumor activity was determined for average weight on day 1 against P-388 leukemia in mice at a dose 150 of mg/kg; in short: as §2
Mus musculus [26] = experiment: Percent increase in life span against P-388 leukemia in mice was determined at a dose of 300 mg/kg; details: P388; in short: as §5
Mus musculus [27] = experiment: Antitumor activity was determined for 7-day average percent weight change against P-388 leukemia in mice at a dose of 75 mg/kg; in short: as §2
Mus musculus [28] = experiment: Percent increase in life span against P-388 leukemia in mice was determined at a dose of 75 mg/kg; details: P388; in short: as §5
Mus musculus [29] = experiment: Antitumor activity was determined for median survival of mice against P-388 leukemia in mice at a dose of 150 mg/kg; in short: as §4
Mus musculus [30] = experiment: Antitumor activity was determined for 7-day average percent weight change against P-388 leukemia in mice at a dose of 85 mg/kg; in short: as §2
Mus musculus [31] = experiment: Percent increase in life span against P-388 leukemia in mice was determined at a dose of 680 mg/kg; details: P388; in short: as §5
Mus musculus [32] = experiment: Antitumor activity was determined for survival range of mice against P-388 leukemia in mice at a dose of 680 mg/kg; in short: as §4
Mus musculus [33] = experiment: Antitumor activity was determined for survival range of mice against P-388 leukemia in mice at a dose of 300 mg/kg; in short: as §4
Mus musculus [34] = experiment: Antitumor activity was determined for average 7-day weight change against P-388 leukemia in mice at a dose of 300 mg/kg; in short: as §2
Mus musculus [35] = experiment: Antitumor activity was determined for average weight on day 1 against P-388 leukemia in mice at a dose of 300 mg/kg; in short: as §1
Mus musculus [36] = experiment: Antitumor activity was determined for 7-day average percent weight change against P-388 leukemia in mice at a dose of 170 mg/kg; in short: as §2
Mus musculus [37] = experiment: Antitumor activity was determined for median survival of mice against P-388 leukemia in mice at a dose of 300 mg/kg; in short: as §4
Mus musculus [38] = experiment: Antitumor activity was determined for median survival of mice against P-388 leukemia in mice at a dose of 340 mg/kg; in short: as §4

CC[C@H]1OC(n2cc(F)c(=O)[nH]c2=O)[C@H](O)[C@@H]1O (stereo partly drawn)
Average weight (Mus musculus [1]): 23.2 g mouse-1 | Weight change (Mus musculus [2]): 7% | Average weight (Mus musculus [3]): -1.4 g mouse-1 | Average weight (Mus musculus [4]): 1.8 g mouse-1 | Survival range (Mus musculus [5]): 13 | Average weight (Mus musculus [6]): -2.4 g mouse-1 | Survival median (Mus musculus [7]): 15 | Average weight (Mus musculus [8]): 1.6 g mouse-1 | Average weight (Mus musculus [9]): 26.4 g mouse-1 | ILS at 600 mg/kg (Mus musculus [10]): 63% | ILS at 150 mg/kg (Mus musculus [11]): 54% | Survival range (Mus musculus [12]): 14 | Weight change (Mus musculus [13]): 3% | Average weight (Mus musculus [14]): 26.2 g mouse-1 | ILS at 340 mg/kg (Mus musculus [15]): 45% | ILS at 85 mg/kg (Mus musculus [16]): 18% | Survival range (Mus musculus [17]): 15 | Average weight (Mus musculus [18]): 1.4 g mouse-1 | ILS at 170 mg/kg (Mus musculus [19]): 27% | Average weight (Mus musculus [20]): 21.8 g mouse-1 | Survival median (Mus musculus [21]): 14 | Average weight (Mus musculus [22]): 1.2 g mouse-1 | Survival range (Mus musculus [23]): 13 | Average weight (Mus musculus [24]): 2 g mouse-1 | Average weight (Mus musculus [25]): 25.8 g mouse-1 | ILS at 300 mg/kg (Mus musculus [26]): 54% | Weight change (Mus musculus [27]): 9% | ILS at 75 mg/kg (Mus musculus [28]): 36% | Survival median (Mus musculus [29]): 17 | Weight change (Mus musculus [30]): 5% | ILS at 680 mg/kg (Mus musculus [31]): 54% | Survival range (Mus musculus [32]): 16 | Survival range (Mus musculus [33]): 17 | Average weight (Mus musculus [34]): 0.6 g mouse-1 | Average weight (Mus musculus [35]): 23.2 g mouse-1 | Weight change (Mus musculus [36]): 6% | Survival median (Mus musculus [37]): 17 | Survival median (Mus musculus [38]): 16

Reference: ChEMBL document CHEMBL1122125, “Synthesis and in vivo antitumor activity of potential 5-fluorouracil prodrugs” (1982)
